The list is not random: actives were taken first. Their share in the collection is about 0.62%.
Rad51 HR inh – Rad51 (human) homologous recombination inhibition; hRad51 DNA strand exchange, fluorescence dequenching; inhibition, % at 10 µM; 200,000 tested, 0.085% active; AID 1385;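 active = inhibition above 40% at the single screening dose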;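 note: 0% = DMSO control wells and 100% = blanks with heterologous ssDNA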
Target sequence (Q06609 whole entry, looked up): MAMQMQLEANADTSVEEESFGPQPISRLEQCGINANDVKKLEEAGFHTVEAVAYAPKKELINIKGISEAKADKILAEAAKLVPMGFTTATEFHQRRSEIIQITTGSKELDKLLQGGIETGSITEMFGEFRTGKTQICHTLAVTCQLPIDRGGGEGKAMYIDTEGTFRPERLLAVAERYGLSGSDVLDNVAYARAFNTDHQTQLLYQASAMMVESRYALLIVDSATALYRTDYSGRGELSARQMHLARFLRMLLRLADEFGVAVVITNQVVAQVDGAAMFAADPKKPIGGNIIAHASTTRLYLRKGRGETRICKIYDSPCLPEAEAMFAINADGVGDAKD
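material = hRad51 filaments on single-stranded DNA | reagent = Donor/quencher-labelled 47-bp dsDNA substrate | compound = 10 µM final, single point | schedule = strand-exchange reaction 15 min at room temperature | measured by = fluorescein emission 520 nm, excitation 485 nm | read-out basis = % inhibition versus plate control and blank means | benchmarks = plate controls and plate blanks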
ABCG2 inh – inhibitors of human ABCG2 transporter, ABCB1 counter-screen; Q9UNQ0; IgMXP3 cells, JC-1 efflux, flow cytometry; inhibition, % at 6.6 µM; 190,000 tested, 0.1% active;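 active = inhibition above 80%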;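 note: 0% = DMSO and 100% = nicardipine control wells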
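Test system: IgMXP3 (ABCG2) plus far-red-tagged CCRF-Adr (ABCB1) cells. Reagent: JC-1 dye as substrate. Timing: 10 min exposure at 25 °C with rotation, no wash. Measured by: flow cytometric JC-1 green MFI at 530 nm. Read-out: percent efflux inhibition, scaled nicardipine 100% to DMSO 0%. Control set: nicardipine and DMSO wells.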
ABCB1 inh – human ABCB1 inhibition, ABCG2 as counter-screen; CCRF-Adr cells, JC-1 efflux, flow cytometry; 190,000 tested, 0.067% active; AID 1326; inhibition, % at 6.6 µM; P08183; in the data active = inhibition above about 40%;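 note: 0% = vehicle and 100% = reference inhibitor; higher value means more JC-1 retained so stronger ABCB1 efflux block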
Mdm2 ligase inh – Mdm2 E3 ligase (human) inhibition; cell-based MDM2 ubiquitination luciferase reporter, 2 h; 0 = plate control, 100 = twice control, blank-subtracted; signal enhancement, % at 5 µM; 210,000 tested, 0.11% active; AID 1230;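 active = signal enhancement of 30% or more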;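 note: luminescence tracks abundance of the self-degrading MDM2-luciferase fusion protein; higher signal means inhibition of MDM2 E3 ligase activity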
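Assay system: stable mammalian line carrying autodegrading MDM2–luciferase fusion reporter; Input: 2000 cells in each well; Compound dosing: single-point 5 µM; Schedule: 2 h compound exposure at 37 °C; Signal: SteadyLite luciferase luminescence after 15 min room-temperature reagent incubation; Evaluation: % luminescence enhancement versus blank-corrected plate control mean; Benchmarks: plate controls and plate blanks.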
Arbovirus anti – antivirals against arbovirus infection | arbovirus infection cell-based antiviral screen | inhibition, % at 10 µM | 200,000 tested, 0.37% active | AID 1251; in the data active = inhibition above about 30%
* hit, by the source's call; i = inactive; . = no result given; + = active, no number.

SMILES | Rad51 HR inh | ABCG2 inh | ABCB1 inh | Mdm2 ligase inh | Arbovirus anti
Cc1c(NC(=O)Cc2ccccc2)cccc1C(=O)NN1C(=O)c2ccccc2C1=O | -2 | 0 | 0 | -9 | -1
COc1ccccc1NC(=O)NCC(=O)Nc1ccc(F)c(F)c1 | 4 | 10 | 0 | -14 | 11
O=c1oc(-c2cc3ccccc3o2)nc2sc3c(c12)CCCC3 | -6 | 8 | 0 | -6 | 78*
CCSc1ccc2cc(OC)ccc2[n+]1CC | -36 | -1 | -1 | -7 | -5
O=C(O)c1ccc(N2C(=O)/C(=C/c3ccc(-c4ccc([N+](=O)[O-])cc4)o3)C=C2c2ccccc2)cc1 | -33 | 4 | 3 | 0 | 106*
CCOC(=O)C1CCCN(Cc2ccccc2Cl)C1 (configuration not stated) | . | 1 | 0 | -14 | 88*
CC(C)CSC1=NSC2=NC(=O)/C(=C\c3coc4ccccc4c3=O)C(=N)N12 | i | + | 134* | -2 | 52*
O=C(O)c1cccc(NC(=S)NC(=O)c2ccc(-c3ccc(Cl)cc3)o2)c1 | -111 | -2 | 0 | -3 | 35*
CC(C)n1c(NCCc2ccccc2)nc2c1c(=O)n(C)c(=O)n2C | 1 | 2 | 0 | . | 30*
CCC1=NN2C(=N)/C(=C\c3cccn3-c3cccc(Cl)c3)C(=O)N=C2S1 | -7 | 1 | 1 | -2 | 23
COc1cccc(C2=CC(c3ccc(C)cc3)n3ncnc3N2)c1 (configuration not stated) | -1 | 3 | 0 | 0 | 66*
COc1ccccc1-c1cc(C(F)(F)F)nc(S(=O)(=O)CCCC(=O)NC(C)C)n1 | 0 | 2 | 0 | -12 | -34
Cc1ccc(C)c(C(C)NC(=O)c2ccc(Br)o2)c1 (configuration not stated) | 5 | 4 | 1 | -4 | -1
CCN(CC)c1ccc(C=NCCc2ccc(S(N)(=O)=O)cc2)cc1 | 4 | 0 | 0 | -17 | 15
COc1ccc(-c2cc(-c3ccccc3)nc3ncnn23)cc1 | -9 | 15 | 2 | -19 | 0
CN(C)c1nc(=NCc2ccco2)ss1 | 13 | . | . | 37* | .
CC(C)c1cc(C(=O)Nc2cc(Br)ccc2O)no1 | 9 | 0 | 0 | -30 | 21
COc1ccc(CN2C(=O)c3ccccc3C2=O)cc1C(=O)OC(C)C(=O)NC(N)=O (configuration not stated) | 5 | 3 | 2 | 7 | -4
O=C1NC(=S)S/C1=C/c1ccc(N2CCOCC2)o1 | -194 | 0 | 0 | -15 | 22
COc1cccc(C2CC(c3ccc(Cl)cc3Cl)Nc3nc(N)nn32)c1 (configuration not stated) | 4 | 1 | 0 | -10 | 41*
COc1ccc(/C=C/c2nc3sc4c(c3c(=O)o2)CCC4)cc1 | -50 | . | . | . | .
CCN(CC)c1ccc2cc(-c3nc(-c4ccc(OC)cc4)cs3)c(=O)oc2c1 | i | + | + | -2 | -2
O=c1oc(-c2cccs2)nc2scc(-c3cccs3)c12 | . | 2 | 0 | 0 | 71*
Cc1ccc(C(=O)NCC(=O)Nc2cccc(C(F)(F)F)c2)cc1 | -8 | 18 | 0 | -13 | -9
COc1ccccc1NC(=S)NCCSc1ccc(C)cc1 | -1 | 5 | 0 | -11 | 34*
SMILES | Rad51 HR inh | ABCG2 inh | ABCB1 inh | Mdm2 ligase inh | Arbovirus anti
CCOc1ccccc1C(=O)Nc1nccs1 | 134* | 6 | 0 | -13 | -3
Cc1ccc(C(=O)N2CCN(C(=O)c3ccco3)CC2)cc1NC(=O)c1ccco1 | 14 | 3 | 0 | 1 | 3
COc1ccc(S(=O)(=O)N[C@H](C(=O)O)C(C)C)cc1 | 1 | -1 | 54* | -9 | 4
C/C(=N\NC(=O)c1ccccc1)c1nc2ccccc2n1C | . | 6 | 1 | 3 | 41*
COC(=O)c1c(N(S(C)(=O)=O)S(C)(=O)=O)sc2c1CCN(c1ncc(C(F)(F)F)cc1Cl)C2 | -4 | 18 | 1 | -9 | 48*
Cc1nc(C#N)c(N/N=C/c2c(F)cccc2Cl)o1 | . | 40 | 2 | . | -1
COC(=O)c1ccc(NC(=O)c2ccccc2NS(C)(=O)=O)cc1 | -6 | 5 | 1 | -8 | 52*
CCNc1nc(SCCOc2ccc(Cl)cc2Cl)nc(N(C)C)n1 | 25 | 3 | 0 | -2 | 30*
N#Cc1ccccc1S(=O)(=O)c1ccccc1C(=O)Nc1ccccc1 | -6 | 1 | 0 | -2 | 19
COc1ccc(NC(=O)CC2CCCC2)cc1S(=O)(=O)N1CCCCC1 | . | 2 | 0 | -6 | 10
CC(C)(C)c1ccc(C(=O)Nc2cccc([N+](=O)[O-])c2)cc1 | 10 | 116* | 11 | 5 | -2
CCN=c1scc(C)n1/N=C/c1ccc(O)c(O)c1O | 0 | -3 | -1 | 8 | 3
Cc1ccsc1C(C(=O)NC(C)(C)C)N(C(=O)c1csnn1)c1ccccc1 (configuration not stated) | 5 | -1 | 0 | -10 | 9
CCSc1nc2ccccc2n1C(=O)/C=C\c1ccc(OC)c(OC)c1 | -14 | 10 | 5 | 43* | -29
CCC(=O)Nc1ccc(N2CCOCC2)c(S(=O)(=O)Nc2ccc(OC)cc2)c1 | -2 | 1 | 0 | 2 | -1
CN1CCN(C(=S)NC(=O)c2ccc(S(=O)(=O)N3CCOCC3)cc2)CC1 | 4 | -1 | 0 | -28 | 10
Cc1ccc(S(=O)(=O)N2CCCCC2)cc1C(=O)Nc1ccc(S(=O)(=O)Nc2ncccn2)cc1 | -11 | . | . | -1 | .
CC1=NN(c2nc(-c3ccc(Cl)cc3)cs2)C(=O)C1 | 0 | -16 | -1 | -9 | 42*
CCOC(=O)C1(CCCc2ccccc2)CCN(C2CCSCC2)CC1 | 0 | -5 | -2 | -5 | 30*
O=C(O)/C=C/c1ccc([N+](=O)[O-])o1 | 0 | 2 | 1 | -13 | 2
O=C1NC(=O)c2cc(NC(=O)C3COc4ccccc4O3)ccc21 (configuration not stated) | 23 | 23 | 1 | 43* | -2
CCOC(=O)C1CCN(C(=O)c2ccco2)CC1 | 76* | -3 | -2 | 2 | 1
Cc1ccc(SCCNC(=S)Nc2ccccc2)cc1 | . | 2 | 0 | -14 | -26
CCOC(=O)CC1=NS(=O)(=O)c2ccccc2N1 | -3 | 0 | 0 | -19 | 77*
Cc1ccccc1N=C1SCC(=O)N1Cc1ccccc1 | . | 7 | 0 | -2 | 37*
O=C(O)c1cccc(-c2ccc(/C=N/n3cnc4sc5c(c4c3=O)CCCC5)o2)c1 | 0 | . | . | -12 | .
